Experiments:
MCF7 = assay: Antiproliferative activity against human MCF7 cells by MTT assay; type: functional, cell-based
Procedure, shortened: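 Cells plated at 8 × 10^3/well (MDA-MB-231) or 10^4/well (MCF7) in 96-well plates. Compounds fed in media with 5% FBS (MDA-MB-231) or 1% FBS (MCF7). MTT read-out of viable cells.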

MDA-MB-468 [1] = assay: Growth inhibition of human MDA-MB-468 cells assessed as cell growth at 10 uM after 48 hrs by sulforhodamine B assay; type: functional; settings: MDA-MB-468, 48 h, read-out: Activity
Procedure, shortened: (§1)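 Single-dose NCI-60 screen: adherent cells in RPMI 1640 with 5% FBS were exposed to 10 µM for 48 h at 37 °C after a 24 h preincubation. They were fixed in situ with cold TCA (10% final), stained with 0.4% SRB in 1% acetic acid, solubilized in 10 mM Tris base, and read at 515 nm. Percent growth was taken relative to time-zero and control plates.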

UO-31 = assay: Growth inhibition of human UO31 cells assessed as cell growth at 10 uM after 48 hrs by sulforhodamine B assay; type: functional; settings: UO-31, 48 h, read-out: Activity
Procedure, shortened: (§2)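 Single-dose NCI-60 test at 10 µM. Cells were grown in RPMI 1640 with 5% FBS and 2 mM L-glutamine, preincubated 24 h, with T0 plates TCA-fixed. Exposure was 48 h at 37 °C, 5% CO2. Cells were fixed with cold TCA (final 10%, 4 °C, 60 min), stained with SRB and read at 515 nm. Percent growth was taken relative to T0 and untreated control; negative values denote cell kill.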

TK-10 = assay: Growth inhibition of human TK10 cells assessed as cell growth at 10 uM after 48 hrs by sulforhodamine B assay; type: functional; settings: TK-10, 48 h, read-out: Activity; procedure, shortened: as §2
SN12C = assay: Growth inhibition of human SN12C cells assessed as cell growth at 10 uM after 48 hrs by sulforhodamine B assay; type: functional; settings: read-out: Activity; procedure, shortened: as §2
SK-OV-3 = assay: Growth inhibition of human SKOV3 cells assessed as cell growth at 10 uM after 48 hrs by sulforhodamine B assay; type: functional; settings: SK-OV-3, 48 h, read-out: Activity; procedure, shortened: as §2
UACC-62 = assay: Growth inhibition of human UACC62 cells assessed as cell growth at 10 uM after 48 hrs by sulforhodamine B assay; type: functional; settings: UACC-62, 48 h, read-out: Activity; procedure, shortened: as §2
SNB-19 [2] = assay: Growth inhibition of human SNB19 cells assessed as cell growth at 10 uM after 48 hrs by sulforhodamine B assay; type: functional; settings: SNB-19, 48 h, read-out: Activity; procedure, shortened: as §2
HT-29 = assay: Growth inhibition of human HT-29 cells assessed as cell growth at 10 uM after 48 hrs by sulforhodamine B assay; type: functional; settings: HT-29, 48 h, read-out: Activity
Procedure, shortened: (§3)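 NCI-60 single-dose screen at 10 µM: cells in RPMI 1640 with 5% FBS, preincubated 24 h, then exposed 48 h at 37 °C. TCA fixation (16% final for suspension cells), SRB staining, absorbance 515 nm. Percent growth relative to time-zero and untreated control plates; negative values indicate cell kill.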

HCT-116 = assay: Growth inhibition of human HCT116 cells assessed as cell growth at 10 uM after 48 hrs by sulforhodamine B assay; type: functional; settings: HCT-116, 48 h, read-out: Activity; procedure, shortened: as §3
COLO 205 = assay: Growth inhibition of human COLO205 cells assessed as cell growth at 10 uM after 48 hrs by sulforhodamine B assay; type: functional; settings: COLO 205, 48 h, read-out: Activity; procedure, shortened: as §3
NCI-H522 = assay: Growth inhibition of human NCI-H522 cells assessed as cell growth at 10 uM after 48 hrs by sulforhodamine B assay; type: functional; settings: NCI-H522, 48 h, read-out: Activity; procedure, shortened: as §1
A549 = assay: Growth inhibition of human A549/ATCC cells assessed as cell growth at 10 uM after 48 hrs by sulforhodamine B assay; type: functional; settings: A549, 48 h, read-out: Activity; procedure, shortened: as §3
RPMI-8226 = assay: Growth inhibition of human RPMI8226 cells assessed as cell growth at 10 uM after 48 hrs by sulforhodamine B assay; type: functional; settings: RPMI-8226, 48 h, read-out: Activity
Procedure, shortened: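 Single 10 µM dose applied to suspension cells in RPMI 1640 with 5% FBS and 2 mM L-glutamine for 48 h at 37 °C. Settled cells were fixed with 80% TCA (16% final), stained with SRB, and read at 515 nm. Percent growth was calculated against time-zero and untreated control optical densities.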

HL-60(TB) = assay: Growth inhibition of human HL-60(TB) cells assessed as cell growth at 10 uM after 48 hrs by sulforhodamine B assay; type: functional; settings: HL-60, 48 h, read-out: Activity
Procedure, shortened: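 NCI-60 single-dose screen run at 10 µM on HL-60(TB) suspension cells in RPMI 1640 with 5% FBS and 2 mM L-glutamine. Cells were preincubated for 24 h, with a time-zero plate fixed then. Exposure lasted 48 h at 37 °C. Settled cells were fixed with TCA (16% final), stained with SRB and read at 515 nm. Percent growth is relative to control and T0.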

MDA-MB-468 [3] = assay: Growth inhibition of human MDA-MB-468 cells after 48 hrs by sulforhodamine B assay; type: functional; settings: MDA-MB-468, 48 h
Procedure, shortened: (§4)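 NCI-60 panel cells grown in RPMI 1640 with 5% FBS and 2 mM L-glutamine, seeded at 5000–40,000 cells/well and preincubated 24 h. Five 10-fold dilutions (0.001–100 µM) from DMSO stocks were added for 48 h at 37 °C. Adherent cells were fixed with cold TCA (10% final) for 60 min at 4 °C, stained with 0.4% SRB, and read at 515 nm. GI50 was set where 100×(T−T0)/(C−T0)=50.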

786-0 = assay: Growth inhibition of human 786-0 cells after 48 hrs by sulforhodamine B assay; type: functional; settings: 786-0, 48 h
Procedure, shortened: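 NCI-60 screen: cells in RPMI 1640 with 5% FBS and 2 mM glutamine, 5000–40,000 cells/well, preincubated 24 h. Five concentrations (10-fold dilutions; 100 to 0.001 µM) applied for 48 h at 37 °C. TCA fixation, SRB stain, absorbance at 515 nm. Time-zero plates included; GI50 where 100×(T−T0)/(C−T0)=50.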

SK-MEL-2 = assay: Growth inhibition of human SK-MEL-2 cells after 48 hrs by sulforhodamine B assay; type: functional; settings: SK-MEL-2, 48 h; procedure, shortened: as §4
SNB-19 [4] = assay: Growth inhibition of human SNB19 cells after 48 hrs by sulforhodamine B assay; type: functional; settings: SNB-19, 48 h
Procedure, shortened: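 NCI-60 five-dose screen. Cells were grown in RPMI 1640 with 5% FBS and 2 mM L-glutamine, plated at 5000–40,000 cells/well and incubated 24 h before dosing, with T0 plates TCA-fixed. DMSO stocks were diluted to doses of […] and exposed 48 h at 37 °C, 5% CO2. Cells were fixed with cold TCA (final 10%, 60 min, 4 °C), stained with 0.4% SRB in 1% acetic acid for 10 min, solubilized in 10 mM trizma base and read at 515 nm. GI50 is where 100×(T−T0)/(C−T0)=50.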

NCI-H23 = assay: Growth inhibition of human NCI-H23 cells after 48 hrs by sulforhodamine B assay; type: functional; settings: NCI-H23, 48 h; procedure, shortened: as §4

Compound | IC50 (MCF7) [µM] | growth at 10 µM (MDA-MB-468 [1]) [%] | growth at 10 µM (UO-31) [%] | growth at 10 µM (TK-10) [%] | growth at 10 µM (SN12C) [%] | growth at 10 µM (SK-OV-3) [%] | growth at 10 µM (UACC-62) [%] | growth at 10 µM (SNB-19 [2]) [%] | growth at 10 µM (HT-29) [%] | growth at 10 µM (HCT-116) [%] | growth at 10 µM (COLO 205) [%] | growth at 10 µM (NCI-H522) [%] | growth at 10 µM (A549) [%] | growth at 10 µM (RPMI-8226) [%] | growth at 10 µM (HL-60(TB)) [%] | GI50 (MDA-MB-468 [3]) [µM] | GI50 (786-0) [µM] | GI50 (SK-MEL-2) [µM] | GI50 (SNB-19 [4]) [µM] | GI50 (NCI-H23) [µM]
CC(C)=CCC/C(C)=C/CC/C(C)=C/CC[C@]1(C)CCc2c3c(cc(C)c2O1)OCN(CCCCCCO)C3 | > 20 | -84.5 | -37.8 | 88.4 | 40.3 | -37.2 | 75.8 | -6.48 | -25.8 | -97.3 | -79.6 | -0.37 | -34.7 | 35.4 | -24.5 | 0.629 | 1.74 | 5.66 | 0.632 | 4.57
CC(C)=CCC/C(C)=C/CC/C(C)=C/CC[C@]1(C)CCc2c3c(c(C)c(C)c2O1)OCN(CCCCCCO)C3 | > 20 | -46.7 | 42.7 | 97.9 | 66.5 | 13.4 | 86.7 | 18.1 | 17.4 | -92.7 | 31.8 | 68.3 | 38.9 | 82.4 | 65.9 | 2.61 | 2.79 | 3.27 | 2.48 | 2.84
CC(C)=CCC/C(C)=C/CC/C(C)=C/CC[C@]1(C)CCc2c3c(cc(C)c2O1)OCN(CCCCCO)C3 | 9.1 | 43 | 50.4 | 76.3 | 67.4 | 96.9 | 93.2 | 82 | -34.9 | -89.6 | 3.96 | 4.69 | 36.1 | -16.3 | 58.3 | 4.14 | 6.47 | 7.47 | 5.99 | 6.67
